According to ChEMBL document CHEMBL4354819, “Discovery of Novel Small Molecule Dual Inhibitors Targeting Toll-Like Receptors 7 and 8” (J Med Chem, 2019):
The source made the active and inactive calls. No cut-off for these calls is given here.

Assays:
[1] = target: Toll-like receptor 7 (Mus musculus) (UniProt P58681); assay: Inhibition of endogenous mouse TLR7 in mouse RAW264.7 cells assessed as resiquimod-induced NO production at > 5 uM incubated for 18 to 24 hrs
[2] = target: T1, Toll-like receptor 8 (Homo sapiens) (UniProt Q9NR97); assay: Inhibition of human TLR8 expressed in HEK293 cells assessed as reduction in R848-induced NFkappaB production at 5 to 20 uM incubated for 16 hrs by quanti-blue SEAP assay; type: cell-based
T1 sequence (whole entry): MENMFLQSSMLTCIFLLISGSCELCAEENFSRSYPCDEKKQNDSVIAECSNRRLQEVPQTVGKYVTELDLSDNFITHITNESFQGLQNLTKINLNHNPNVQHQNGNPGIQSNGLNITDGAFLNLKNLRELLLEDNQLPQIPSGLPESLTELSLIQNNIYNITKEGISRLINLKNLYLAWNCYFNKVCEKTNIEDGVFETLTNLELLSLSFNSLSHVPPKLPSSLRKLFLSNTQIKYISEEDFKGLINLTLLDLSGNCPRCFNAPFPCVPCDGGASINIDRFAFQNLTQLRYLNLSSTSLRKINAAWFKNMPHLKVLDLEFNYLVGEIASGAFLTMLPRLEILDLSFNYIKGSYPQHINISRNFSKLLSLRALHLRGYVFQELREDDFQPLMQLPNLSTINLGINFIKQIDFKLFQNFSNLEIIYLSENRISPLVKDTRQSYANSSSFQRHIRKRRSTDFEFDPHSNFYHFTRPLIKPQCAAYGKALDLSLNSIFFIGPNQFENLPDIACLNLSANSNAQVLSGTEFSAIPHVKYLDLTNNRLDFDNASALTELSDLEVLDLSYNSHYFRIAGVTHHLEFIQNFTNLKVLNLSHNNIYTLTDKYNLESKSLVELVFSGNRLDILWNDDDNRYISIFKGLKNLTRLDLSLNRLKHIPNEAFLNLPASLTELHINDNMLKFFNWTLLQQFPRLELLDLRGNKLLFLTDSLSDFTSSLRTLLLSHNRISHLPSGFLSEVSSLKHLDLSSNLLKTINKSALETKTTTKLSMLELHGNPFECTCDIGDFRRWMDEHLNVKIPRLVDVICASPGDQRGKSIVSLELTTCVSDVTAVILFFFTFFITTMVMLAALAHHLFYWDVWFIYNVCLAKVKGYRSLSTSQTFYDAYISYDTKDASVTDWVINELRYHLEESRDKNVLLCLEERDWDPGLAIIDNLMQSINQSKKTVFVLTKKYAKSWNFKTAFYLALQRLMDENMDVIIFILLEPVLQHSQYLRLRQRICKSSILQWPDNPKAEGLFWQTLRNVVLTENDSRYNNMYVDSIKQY
In short: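 Selectivity panel in stably transfected HEK 293-Blue cells, each overexpressing one human TLR with an inducible SEAP reporter. Agonists: Pam3CSK4 (TLR1/2), Pam2CSK4 (TLR2/6), poly(I:C) (TLR3), LPS (TLR4), R848 (TLR7/8), ODN 2006 (TLR9). Cells were exposed to compound for 16 h. Activity = (raw − untreated)/(ligand + solvent − untreated), with ligand + solvent set as 100%.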

HEK293 [3] = assay: Cytotoxicity against human HEK293 cells transfected with human TLR8 assessed as reduction in cell viability at 0.5 to 20 uM incubated for 16 hrs by WST-1 assay; type: cell-based; conditions: hek293, 16 h
Toll-like receptor 8 = target: T2, Toll-like receptor 8 (Homo sapiens, UniProt Q9NR97); assay: Inhibition of human TLR8 expressed in HEK293 cells assessed as reduction in R848-induced NFkappaB production incubated for 16 hrs by quanti-blue SEAP assay; type: cell-based
T2 sequence (Q9NR97 whole entry): T1 sequence (whole entry)
In short: (§1)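 HEK 293-Blue cells stably expressing hTLR7 or hTLR8 with an inducible SEAP reporter were incubated 16 h with compound under 1 µg/mL R848 stimulation. SEAP was read at 620 nm. Data were normalized to the R848 control, and IC50 was taken from concentration-response curves. […] Mean ± s.d., n = 3 independent experiments.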

Toll-like receptor 7 = target: T3, Toll-like receptor 7 (Homo sapiens, UniProt Q9NYK1); assay: Inhibition of human TLR7 expressed in HEK293 cells assessed as reduction in R848-induced NFkappaB production incubated for 16 hrs by quanti-blue SEAP assay; type: cell-based
T3 sequence (Q9NYK1 whole entry): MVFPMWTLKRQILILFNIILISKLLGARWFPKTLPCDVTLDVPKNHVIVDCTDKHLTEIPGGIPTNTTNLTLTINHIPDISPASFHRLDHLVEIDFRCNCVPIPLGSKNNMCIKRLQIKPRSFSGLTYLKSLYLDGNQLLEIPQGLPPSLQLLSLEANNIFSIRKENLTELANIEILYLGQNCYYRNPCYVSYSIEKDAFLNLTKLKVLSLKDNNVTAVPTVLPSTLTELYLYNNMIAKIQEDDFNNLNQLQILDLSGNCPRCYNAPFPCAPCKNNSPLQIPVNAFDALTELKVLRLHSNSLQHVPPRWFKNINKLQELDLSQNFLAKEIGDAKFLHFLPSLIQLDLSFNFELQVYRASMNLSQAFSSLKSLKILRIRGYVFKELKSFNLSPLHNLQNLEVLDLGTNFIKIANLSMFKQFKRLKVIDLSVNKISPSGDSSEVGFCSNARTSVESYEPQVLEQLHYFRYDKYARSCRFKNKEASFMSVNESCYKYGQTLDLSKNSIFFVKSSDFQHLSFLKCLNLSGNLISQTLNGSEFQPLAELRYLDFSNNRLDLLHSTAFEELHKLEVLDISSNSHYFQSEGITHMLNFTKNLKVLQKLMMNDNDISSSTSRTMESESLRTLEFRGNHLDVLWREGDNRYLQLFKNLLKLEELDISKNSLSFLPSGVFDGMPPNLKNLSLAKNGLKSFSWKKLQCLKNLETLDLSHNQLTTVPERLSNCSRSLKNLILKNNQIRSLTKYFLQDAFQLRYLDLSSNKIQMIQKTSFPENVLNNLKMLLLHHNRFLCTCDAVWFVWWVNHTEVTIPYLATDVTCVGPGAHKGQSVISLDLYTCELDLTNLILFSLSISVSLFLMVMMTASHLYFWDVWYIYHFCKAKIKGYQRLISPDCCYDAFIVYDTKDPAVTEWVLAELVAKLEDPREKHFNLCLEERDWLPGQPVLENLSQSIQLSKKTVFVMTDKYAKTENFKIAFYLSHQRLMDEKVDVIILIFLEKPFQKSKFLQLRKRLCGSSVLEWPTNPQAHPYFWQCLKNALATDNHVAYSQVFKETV
In short: as §1

[4] = target: T1, Toll-like receptor 8 (Homo sapiens); assay: Inhibition of human TLR8 expressed in HEK293 cells assessed as reduction in IL1beta production incubated for 24 hrs by ELISA; type: cell-based
HEK293 [5] = assay: Cytotoxicity against human HEK293 cells transfected with human TLR8 assessed as reduction in cell viability at 100 uM incubated for 16 hrs by WST-1 assay; type: cell-based; conditions: hek293, 16 h
HEK293 [6] = assay: Cytotoxicity against human HEK293 cells transfected with human TLR7 assessed as reduction in cell viability at 100 uM incubated for 16 hrs by WST-1 assay; type: cell-based; conditions: hek293, 16 h

Sequence of Toll-like receptor 7 (Mus musculus) (P58681 whole entry, looked up): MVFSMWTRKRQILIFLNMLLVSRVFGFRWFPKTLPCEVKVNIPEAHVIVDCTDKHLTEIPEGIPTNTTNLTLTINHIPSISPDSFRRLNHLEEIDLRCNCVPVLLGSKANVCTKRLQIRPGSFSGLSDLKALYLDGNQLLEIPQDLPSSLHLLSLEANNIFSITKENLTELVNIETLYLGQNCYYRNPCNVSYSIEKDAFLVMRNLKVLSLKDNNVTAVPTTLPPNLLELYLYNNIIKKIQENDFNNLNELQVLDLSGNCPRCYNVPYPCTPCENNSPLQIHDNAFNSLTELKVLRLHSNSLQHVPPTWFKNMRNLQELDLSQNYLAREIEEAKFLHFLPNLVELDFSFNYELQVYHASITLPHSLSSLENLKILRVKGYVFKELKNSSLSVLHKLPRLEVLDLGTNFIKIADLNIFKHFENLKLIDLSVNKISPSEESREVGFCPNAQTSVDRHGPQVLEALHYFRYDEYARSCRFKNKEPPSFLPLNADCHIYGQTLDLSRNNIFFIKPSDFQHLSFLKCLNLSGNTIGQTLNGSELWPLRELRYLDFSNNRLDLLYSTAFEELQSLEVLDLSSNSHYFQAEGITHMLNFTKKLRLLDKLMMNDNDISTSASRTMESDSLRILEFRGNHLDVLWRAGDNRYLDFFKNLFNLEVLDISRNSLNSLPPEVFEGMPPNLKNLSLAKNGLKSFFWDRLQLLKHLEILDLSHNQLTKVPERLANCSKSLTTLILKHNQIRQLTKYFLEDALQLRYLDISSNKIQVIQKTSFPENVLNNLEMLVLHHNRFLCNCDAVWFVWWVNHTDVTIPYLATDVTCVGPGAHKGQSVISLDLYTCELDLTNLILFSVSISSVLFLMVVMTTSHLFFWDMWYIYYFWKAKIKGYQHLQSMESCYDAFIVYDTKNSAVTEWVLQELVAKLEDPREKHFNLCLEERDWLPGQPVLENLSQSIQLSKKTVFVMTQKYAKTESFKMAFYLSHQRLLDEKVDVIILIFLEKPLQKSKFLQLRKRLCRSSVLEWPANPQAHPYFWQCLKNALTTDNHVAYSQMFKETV

Row | Structure (SMILES) | inhibition [1] | inhibition [2] | Activity (HEK293 [3]) | IC50 (Toll-like receptor 8) [µM] | IC50 (Toll-like receptor 7) [µM] | inhibition [4] | Activity (HEK293 [5]) | Activity (HEK293 [6])
1 | O=C(Nc1ccc(Oc2cc(C(F)(F)F)cc(C(F)(F)F)c2)cc1)c1c(F)cccc1I | Active | Active | Non-Toxic | 1.04 | > 50 | Active | Toxic | Toxic
2 | O=C(Nc1ccc(Oc2cncc(C(F)(F)F)c2)cc1)c1c(F)cccc1Cl |  | Active | Non-Toxic | 2.87 |  | Active | Toxic | Toxic
3 | O=C(Nc1ccc(Oc2cc(C(F)(F)F)cc(C(F)(F)F)c2)cc1)c1c(F)cccc1Cl |  |  |  | 1.64 | 2.88 |  |  | 
4 | O=[N+]([O-])c1c(I)cccc1Oc1ccc(-c2nnco2)cc1 | Active |  | Non-Toxic | 0.3 | > 20 | Active | Toxic | Toxic
